# Activity calls are given as the source filed them. The calls are words filed in the database; no cut-off is given here.
# Columns and labels:
# Influenza A virus [1] = test: Antiviral activity against Influenza A virus (A/PR/8/34(H1N1)) infected in MDCK cells assessed as reduction in viral NP protein expression after 24 hrs by DAPI staining based fluorescence microscopic method; format: functional, organism-based; details: A/Puerto Rico/8/1934(H1N1)
# How it was run: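 MDCK cells infected at MOI 0.01 for 1 h, then given increasing concentrations for 24 h. Fixed in 4% paraformaldehyde and blocked with 3% BSA. Stained with anti-NP (1:200, overnight, 4 °C), then FITC secondary (4 h, RT); DAPI nuclear stain; fluorescence microscopy.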
# Escherichia coli = test: Antibacterial activity against Escherichia coli ATCC 25922; format: functional
# Influenza A virus H3N2 = test: Antiviral activity against Influenza A virus (A/Aichi/2/68(H3N2)) infected in MDCK cells assessed as reduction in virus-induced cytopathic effect by MTT assay; format: functional, organism-based; details: A/Aichi/2/1968(H3N2)
# How it was run: (§1)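 MTT-based cytopathic-effect reduction assay in MDCK cells. Run in triplicate; IC50 reported as mean ± SD.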
# HepG2 = test: Cytotoxicity against human HepG2 cells by MTT assay; format: functional, cell-based
# SGC-7901 = test: Cytotoxicity against human SGC7901 cells by MTT assay; format: functional, cell-based
# [2] = molecular target: Hemagglutinin (Influenza A virus (A/Puerto Rico/8/1934(H1N1))) (UniProt P03452); test: Inhibition of Influenza A virus (A/PR/8/34(H1N1)) HA-mediated chicken erythrocytes hemagglutination preincubated for 30 mins followed by erythrocytes addition and measured for 1 hr
# How it was run: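 Twofold serial compound dilutions mixed with PR8 at different titres for 30 min at RT. 0.5% chicken erythrocytes added; read after 1 h at 37 °C. Virus diluent without compound as negative control, PBS as blank.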
# Influenza A virus [3] = test: Antiviral activity against Influenza A virus isolate 690 (H3) infected in MDCK cells assessed as reduction in virus-induced cytopathic effect by MTT assay; format: functional, organism-based; how it was run: as §1
# Influenza A virus [4] = test: Antiviral activity against Influenza A virus (A/PR/8/34(H1N1)) infected in MDCK cells assessed as reduction in plaque formation after 72 hrs by crystal violet staining based assay; format: functional, organism-based; details: A/Puerto Rico/8/1934(H1N1)
# How it was run: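 MDCK monolayers infected with PR8 at MOI 0.005 for 1 h at 37 °C. Overlay of serum-free MEM with serially diluted compound, 2% microcrystalline cellulose and 1.5 μg/mL trypsin. After 72 h, cells fixed and stained with 4% paraformaldehyde/2% crystal violet for 20 min; plaques assessed.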
# [5] = molecular target: Neuraminidase (Influenza A virus (A/Puerto Rico/8/1934(H1N1))) (UniProt P03468); test: Inhibition of Influenza A virus (A/PR/8/34(H1N1)) NA assessed as reduction in viral particle release using 2-(4-methylumbelliferyl)-alpha-D-N-acetylneuraminic acid sodium as substrate preincubated for 30 mins followed by substrate addition and measured for 1 hr by fluorescence assay
# How it was run: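 PR8 in reaction buffer mixed with twofold-diluted compound for 30 min at 37 °C. 20 μM MUNANA substrate added for 1 h at 37 °C; stopped with 14 mM NaOH. 4-MU fluorescence read at ex 340/em 440 nm.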
# Influenza A virus [6] = test: Antiviral activity against Influenza A virus (A/PR/8/34(H1N1)) infected in MDCK cells assessed as reduction in viral NP protein expression after 24 hrs by Western blot method; format: functional, organism-based; details: A/Puerto Rico/8/1934(H1N1)
# How it was run: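 MDCK monolayers infected with PR8 at MOI 0.01 for 1 h at 37 °C, then given serial dilutions. At 24 h, lysates equalised for protein and run on 10% SDS-PAGE. NP detected with anti-NP (1:1000) and HRP secondary, β-actin as loading control; ECL read-out.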
# [7] = Cytotoxicity against MDCK cells by MTT assay; format: cell-based, Canis lupus familiaris; details: dog
# How it was run: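 MDCK viability measured by MTT at concentrations up to 200 μM. Run in triplicate; CC50 reported.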
# [8] = system: Influenza A virus (A/Puerto Rico/8/1934(H1N1)); test: Inhibition of RNA-dependent RNA polymerase in Influenza A virus (A/PR/8/34(H1N1)) infected in human 293T cells assessed as reduction in viral RNA level at 10 uM measured at 3 and 6 hrs post infection by RT-PCR method; format: cell-based
# 786-0 = test: Cytotoxicity against human 786-O cells by MTT assay; format: functional, cell-based
# [9] = system: Erysipelothrix rhusiopathiae; test: Antibacterial activity against Erysipelothrix rhusiopathiae ATCC 19414; format: functional
# Influenza A virus [10] = test: Antiviral activity against Influenza A virus (A/PR/8/34(H1N1)) infected in MDCK cells assessed as reduction in viral HA mRNA expression after 24 hrs by qRT-PCR method; format: functional, organism-based; details: A/Puerto Rico/8/1934(H1N1)
# How it was run: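 Infected MDCK cells treated with a concentration series for 24 h. Total RNA reverse-transcribed; viral HA mRNA quantified by qRT-PCR with GAPDH as internal control. Triplicate, mean ± SD.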
# [11] = molecular target: Polymerase basic protein 2 (Influenza A virus (strain A/Puerto Rico/8/1934 H1N1), UniProt P03428); test: Binding affinity to Influenza A virus RNA polymerase PB2 by SPR assay
# How it was run: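 PB2-cap protein (0.5 μM) immobilised on CM5 chip at pH 5.0. Compound injected at 7.8–125 nM for 180 s at 50 μL/min, 25 °C; chip regenerated with 50 mM NaOH. KD from fitted sensorgrams; reference compound included.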
# Influenza A virus [12] = test: Antiviral activity against Influenza A virus (A/PR/8/34(H1N1)) infected in MDCK cells assessed as reduction in viral HA mRNA level at 10 uM measured 10 hrs post infection by qRT-PCR analysis; format: functional, organism-based; details: Influenza A virus (A/Puerto Rico/8/1934(H1N1))
# How it was run: (§2)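 Compound added to PR8-infected MDCK cells at defined time points covering the first replication cycle. At 10 h postinfection, NP measured by Western blot and HA mRNA by quantitative RT-PCR.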
# Cynodon dactylon = test: Inhibition of seed germination in Cynodon dactylon at 100 ug/ml after 7 days; format: functional, organism-based
# How it was run: (§3)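 Ten surface-sterilised seeds per well on agar. Test solution at 100 μg/mL in 5% EtOH added; three wells per sample. Incubated at 20 °C, 12:12 h photoperiod, 7 days; germination scored.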
# [13] = molecular target: Polymerase basic protein 2 (Influenza A virus (strain A/Puerto Rico/8/1934 H1N1)) (UniProt P03428); test: Inhibition of fluorescently-labeled m7GTP binding to Influenza A virus RNA polymerase PB2 preincubated for 15 mins followed by m7GTP addition measured after 1 hr by HTRF assay
# How it was run: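 PB2 protein preincubated with compound at different concentrations for 15 min at RT. Premixed fluorescent probe (m7GTP cap analogue) added; HTRF read after 1 h. Three independent experiments, mean ± SD.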
# Influenza A virus [14] = test: Antiviral activity against Influenza A virus (A/PR/8/34(H1N1)) infected in MDCK cells assessed as reduction in virus-induced cytopathic effect treated post viral infection for 1 hr and measured after 48 hrs by MTT assay; format: functional, organism-based; details: A/Puerto Rico/8/1934(H1N1)
# How it was run: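 Postinfection: infected MDCK cells given increasing concentrations for 1 h at 37 °C, then medium replaced. Viability by MTT after a further 48 h.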
# Influenza A virus [15] = test: Antiviral activity against Influenza A virus (A/FM-1/1/47(H1N1)) infected in MDCK cells assessed as reduction in virus-induced cytopathic effect by MTT assay; format: functional, organism-based; details: A/Fort Monmouth/1/1947(H1N1); how it was run: as §1
# [16] = Antibacterial activity against Pasteurella multocida subsp. multocida ATCC 43137; format: functional
# OS-RC-2 = test: Cytotoxicity against human OS-RC2 cells by MTT assay; format: functional, cell-based
# Influenza A virus [17] = test: Antiviral activity against Influenza A virus (A/PR/8/34(H1N1)) infected in MDCK cells assessed as reduction in viral NP production at 10 uM measured 10 hrs post infection by Western blot analysis; format: functional, organism-based; details: Influenza A virus (A/Puerto Rico/8/1934(H1N1)); how it was run: as §2
# Influenza A virus [18] = test: Antiviral activity against Influenza A virus (A/PR/8/34(H1N1)) infected in MDCK cells assessed as reduction in virus-induced cytopathic effect co-treated with viral infection for 30 mins and measured after 48 hrs by MTT assay; format: functional, organism-based; details: A/Puerto Rico/8/1934(H1N1)
# How it was run: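 Entire-infection: virus–compound mixture (PR8, MOI 0.01, 30 min at 37 °C) added to MDCK cells. Unabsorbed virus removed; fresh medium with 1 μg/mL TPCK-trypsin plus compound added. Viability by MTT after 48 h.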
# Influenza A virus [19] = test: Antiviral activity against Influenza A virus (A/PR/8/34(H1N1)) infected in MDCK cells assessed as reduction in virus-induced cytopathic effect pretreated with virus for 30 mins followed by viral infection incubated for 30 mins and measured after 48 hrs by MTT assay; format: functional, organism-based; details: A/Puerto Rico/8/1934(H1N1)
# How it was run: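 Preinfection: PR8 (MOI 0.01) mixed with compound for 30 min at 37 °C, then added to MDCK cells for 30 min. Medium replaced with fresh medium containing 1 μg/mL TPCK-trypsin. Viability by MTT after a further 48 h.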
# Staphylococcus aureus = test: Antibacterial activity against Staphylococcus aureus subsp. aureus Rosenbach ATCC 25923; format: functional
# Arabidopsis thaliana = test: Inhibition of seed germination in Arabidopsis thaliana at 100 ug/ml after 7 days; format: functional, organism-based; how it was run: as §3
# ACHN = test: Cytotoxicity against human ACHN cells by MTT assay; format: functional, cell-based
# Influenza A virus [20] = test: Antiviral activity against Influenza A virus (A/PR/8/34(H1N1)) infected in MDCK cells assessed as reduction in virus-induced cytopathic effect by MTT assay; format: functional, organism-based; details: A/Puerto Rico/8/1934(H1N1); how it was run: as §1
# Sequence of Polymerase basic protein 2 (P03428 whole entry): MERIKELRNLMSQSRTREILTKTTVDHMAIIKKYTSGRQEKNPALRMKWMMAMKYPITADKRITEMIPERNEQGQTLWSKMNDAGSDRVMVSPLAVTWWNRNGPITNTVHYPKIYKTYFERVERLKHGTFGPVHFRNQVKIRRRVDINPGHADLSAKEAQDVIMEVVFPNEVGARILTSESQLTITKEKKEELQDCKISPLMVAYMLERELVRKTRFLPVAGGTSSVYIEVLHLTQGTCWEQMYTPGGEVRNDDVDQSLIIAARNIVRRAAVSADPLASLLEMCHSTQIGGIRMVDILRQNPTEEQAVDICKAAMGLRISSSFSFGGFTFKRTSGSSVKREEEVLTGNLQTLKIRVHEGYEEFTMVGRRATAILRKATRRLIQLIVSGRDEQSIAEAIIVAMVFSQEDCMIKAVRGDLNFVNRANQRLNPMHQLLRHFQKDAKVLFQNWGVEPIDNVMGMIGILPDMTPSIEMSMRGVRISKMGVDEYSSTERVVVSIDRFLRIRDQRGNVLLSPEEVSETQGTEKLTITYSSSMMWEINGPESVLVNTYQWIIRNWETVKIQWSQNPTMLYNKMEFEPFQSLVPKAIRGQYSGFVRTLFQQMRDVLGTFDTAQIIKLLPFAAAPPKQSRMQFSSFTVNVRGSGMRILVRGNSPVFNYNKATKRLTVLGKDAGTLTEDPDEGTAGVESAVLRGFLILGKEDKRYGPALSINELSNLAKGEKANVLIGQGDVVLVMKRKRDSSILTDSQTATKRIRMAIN
# Sequence of Polymerase basic protein 2 (Influenza A virus (strain A/Puerto Rico/8/1934 H1N1)) (P03428 whole entry, looked up): as the sequence (P03428 whole entry) above
# Sequence of Neuraminidase (Influenza A virus (A/Puerto Rico/8/1934(H1N1))) (P03468 whole entry): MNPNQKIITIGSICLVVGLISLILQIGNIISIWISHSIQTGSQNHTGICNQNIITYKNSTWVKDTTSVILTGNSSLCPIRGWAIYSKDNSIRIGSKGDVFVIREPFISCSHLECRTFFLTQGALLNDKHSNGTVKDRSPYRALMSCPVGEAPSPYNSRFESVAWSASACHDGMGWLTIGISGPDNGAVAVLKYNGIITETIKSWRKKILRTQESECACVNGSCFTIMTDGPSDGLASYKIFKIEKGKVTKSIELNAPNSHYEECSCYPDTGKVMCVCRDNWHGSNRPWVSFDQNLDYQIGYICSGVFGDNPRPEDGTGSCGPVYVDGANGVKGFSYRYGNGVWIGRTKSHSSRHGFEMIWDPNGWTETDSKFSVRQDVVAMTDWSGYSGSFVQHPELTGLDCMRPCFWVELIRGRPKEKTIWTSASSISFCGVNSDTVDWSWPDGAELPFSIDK
# Sequence of Hemagglutinin (Influenza A virus (A/Puerto Rico/8/1934(H1N1))) (P03452 whole entry): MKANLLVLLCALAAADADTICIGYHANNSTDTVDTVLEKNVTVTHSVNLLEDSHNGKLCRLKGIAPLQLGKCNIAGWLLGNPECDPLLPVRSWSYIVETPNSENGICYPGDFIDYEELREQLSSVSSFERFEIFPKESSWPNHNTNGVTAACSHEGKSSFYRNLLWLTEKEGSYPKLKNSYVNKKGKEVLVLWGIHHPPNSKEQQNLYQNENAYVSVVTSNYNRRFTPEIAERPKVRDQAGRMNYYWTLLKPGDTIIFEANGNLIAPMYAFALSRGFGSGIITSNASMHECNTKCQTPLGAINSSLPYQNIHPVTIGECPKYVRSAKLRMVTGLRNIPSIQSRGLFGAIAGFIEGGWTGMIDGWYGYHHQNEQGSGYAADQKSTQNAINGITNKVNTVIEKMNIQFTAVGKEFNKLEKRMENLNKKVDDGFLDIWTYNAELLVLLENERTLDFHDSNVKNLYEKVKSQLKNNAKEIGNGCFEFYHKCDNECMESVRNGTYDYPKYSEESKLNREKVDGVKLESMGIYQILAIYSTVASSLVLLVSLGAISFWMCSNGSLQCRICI
Compound,MIC (Escherichia coli) [µg/mL],IC50 (HepG2) [µM],IC50 (SGC-7901) [µM],inhibition [8],IC50 (786-0) [µM],MIC [9] [µg/mL],Kd [11] [µM],inhibition (Cynodon dactylon),MIC [16] [µg/mL],IC50 (OS-RC-2) [µM],MIC (Staphylococcus aureus) [µg/mL],inhibition (Arabidopsis thaliana),IC50 (ACHN) [µM],IC50 (Influenza A virus [20]) [µM],further results
CC/C=C1/C=CC(=O)[C@@H](O)[C@]12C(=O)N(OC)[C@@](C)(OC)[C@@H]2O,> 100,> 50,> 50,Active,> 50,> 100,0.077,inactive,> 100,> 50,> 100,inactive,> 50,1.6,Activity (Influenza A virus [1]): Dose-dependent effect; IC50 (Influenza A virus H3N2): 4.1 µM; inhibition [2]: inactive; IC50 (Influenza A virus [3]): 1.7 µM; Activity (Influenza A virus [4]): Dose-dependent effect; inhibition [5]: inactive; Activity (Influenza A virus [6]): Dose-dependent effect; CC50 [7]: > 200 µM; Activity (Influenza A virus [10]): Dose-dependent effect; Activity (Influenza A virus [12]): Active; inhibition [13]: Dose-dependent effect; Activity (Influenza A virus [14]): Active; IC50 (Influenza A virus [15]): 5.5 µM; Activity (Influenza A virus [17]): Active; Activity (Influenza A virus [18]): Active; Activity (Influenza A virus [19]): inactive
C=C1[C@H](O)[C@@]2(C(=O)N1OC)/C(=C\CC)C=CC(=O)[C@H]2O,> 100,> 50,> 50,,> 50,> 100,,inactive,> 100,> 50,> 100,inactive,> 50,21,
CCC(CC)[C@H](NC(C)=O)[C@@H]1[C@H](O)[C@@H](C(=O)O)C[C@H]1NC(=N)N,,,,inactive,,,,,,,,,,,
O=c1oc2cc(O)cc(O)c2c2ccccc12,,,,,,,3.6,,,,,,,,
